Reference: ChEMBL document CHEMBL1124186, “Synthesis and evaluation of tylosin-related macrolides modified at the aldehyde function: a new series of orally effective antibiotics” (1988)
In brackets after ≈: the same amount, converted by molar mass.

What was measured:
Bacteroides fragilis [1] = assay: In vitro antimicrobial activity against anaerobic bacteria bacteroides fragilis 111; type: functional
Bacteroides fragilis [2] = assay: In vitro antimicrobial activity against anaerobic bacteria bacteroides fragilis 1877; type: functional
Bacteroides fragilis [3] = assay: In vitro antimicrobial activity against anaerobic bacteria bacteroides fragilis 1936B,; type: functional
Eikenella corrodens = assay: In vitro antimicrobial activity against anaerobic bacteria bacteroides corrodens 1874; type: functional
Phocaeicola vulgatus = assay: In vitro antimicrobial activity against anaerobic bacteria bacteroides vulgatus 1211; type: functional
[4] = tested on: Prevotella melaninogenica; assay: In vitro antimicrobial activity against anaerobic bacteria bacteroides melaninogenicus 1856,; type: functional
[5] = tested on: Bacteroides thetaiotaomicron; assay: In vitro antimicrobial activity against anaerobic bacteria bacteroides thetaiotaomicron 1438; type: functional
Clostridioides difficile = assay: In vitro antimicrobial activity against anaerobic bacteria Clostridium difficile 2994; type: functional
Clostridium perfringens = assay: In vitro antimicrobial activity against anaerobic bacteria clostridium perfringens 81,; type: functional
Clostridium septicum = assay: In vitro antimicrobial activity against anaerobic bacteria clostridium septicum 1128; type: functional
Chlamydia trachomatis = assay: In vitro antimicrobial activity against chlamydia trachomatis.; type: functional
Fusobacterium = assay: In vitro antimicrobial activity against anaerobic bacteria fusobacterium symbiosum 1470; type: functional
Haemophilus influenzae [6] = assay: In vitro antimicrobial activity against aerobic bacteria Haemophilus influenzae 76; type: functional
Haemophilus influenzae [7] = assay: In vitro antimicrobial activity against aerobic bacteria Haemophilus influenzae MX366,; type: functional
Haemophilus influenzae [8] = assay: In vitro antimicrobial activity against Haemophilus influenzae.; type: functional
[9] = tested on: Haemophilus parainfluenzae; assay: In vitro antimicrobial activity against aerobic bacteria Haemophilus parainfluenzae 9796; type: functional
[10] = In vitro antimicrobial activity against anaerobic bacteria peptostreptococcus intermedius 1264; type: functional
[11] = tested on: Peptoniphilus asaccharolyticus; assay: In vitro antimicrobial activity against anaerobic bacteria peptococcus asaccharolyticus 1302; type: functional
Anaerococcus prevotii = assay: In vitro antimicrobial activity against anaerobic bacteria peptococcus prevoti 1281; type: functional
Cutibacterium acnes = assay: In vitro antimicrobial activity against anaerobic bacteria propionibacterium acnes 79; type: functional
[12] = tested on: Staphylococcus epidermidis; assay: In vitro antimicrobial activity against aerobic bacteria Streptococcus epi 270; type: functional
Staphylococcus aureus [13] = assay: In vitro antimicrobial activity against Staphylococcus aureus X1; type: functional
Staphylococcus aureus [14] = assay: In vitro antimicrobial activity against aerobic bacteria Staphylococcus aureus 513E; type: functional
Staphylococcus aureus [15] = assay: In vitro antimicrobial activity against aerobic bacteria Staphylococcus aureus V140,; type: functional
Staphylococcus aureus [16] = assay: In vitro antimicrobial activity against aerobic bacteria Staphylococcus aureus V41; type: functional
Staphylococcus aureus [17] = assay: In vitro antimicrobial activity against aerobic bacteria Staphylococcus aureus X400; type: functional
Streptococcus pyogenes [18] = assay: In vivo activity against experimental infections in rodent caused by Streptococcus pyogenes C203 when administered orally; type: functional; conditions: po
Streptococcus pneumoniae [19] = assay: In vivo effective dose against experimental infections in mice Streptococcus pneumoniae park when administered orally; type: functional; conditions: po
Streptococcus pneumoniae [20] = assay: In vivo effective dose against experimental infections in mice Streptococcus pneumoniae park when administered sc; type: functional
Streptococcus pneumoniae [21] = assay: In vitro antimicrobial activity against aerobic bacteria Streptococcus pneumoniae B1-438; type: functional, streptococcus pneum
Streptococcus sanguinis = assay: In vitro antimicrobial activity against aerobic bacteria Streptococcus sanguis MX132; type: functional
Streptococcus pyogenes [22] = assay: Activity against Streptococcus pyogenes C203 when administered orally; type: functional; conditions: po
How it was run: (§1)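 Mouse protection test: infected mice were dosed twice, at 1 and 5 h postinfection, either subcutaneously or orally. […] The result is expressed as ED50 in mg/kg × 2.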

Streptococcus pyogenes [23] = assay: Activity against Streptococcus pyogenes C203 when administered sc; type: functional; how it was run: as §1
Streptococcus pneumoniae [24] = assay: In vitro antimicrobial activity against Streptococcus pneumoniae; type: functional
[25] = tested on: Staphylococcus epidermidis; assay: In vitro antimicrobial activity against Staphylococcus epidermidis EPI1; type: functional
[26] = tested on: Staphylococcus epidermidis; assay: In vitro antimicrobial activity against aerobic bacteria Streptococcus epi 222; type: functional
Staphylococcus aureus [27] = assay: In vivo effective dose against experimental infections in mice Staphylococcus aureus X1 when administered orally; type: functional; conditions: po
Staphylococcus aureus [28] = assay: In vivo effective dose against experimental infections in mice Staphylococcus aureus X1 when administered sc; type: functional
Enterococcus faecium = assay: In vitro antimicrobial activity against Streptococcus faecium X66; type: functional, streptococcus fae-cium
Streptococcus pyogenes [29] = assay: In vitro antimicrobial activity against Streptococcus pyogenes C203; type: functional
Streptococcus viridans = assay: In vitro antimicrobial activity against aerobic bacteria Streptococcus viridans 9943; type: functional
[30] = tested on: Peptostreptococcus anaerobius; assay: In vitro antimicrobial activity against anaerobic bacteria peptostreptococcus anaerobius 1428,; type: functional
Streptococcus [31] = assay: In vitro antimicrobial activity against aerobic bacteria Streptococcus B 5; type: functional
Staphylococcus aureus [32] = assay: In vitro antimicrobial activity against aerobic bacteria Staphylococcus aureus V135; type: functional
Haemophilus influenzae [33] = assay: In vitro antimicrobial activity against aerobic bacteria Haemophilus influenzae 465; type: functional
[34] = tested on: Prevotella melaninogenica; assay: In vitro antimicrobial activity against anaerobic bacteria bacteroides melaninogenicus 2736; type: functional
[35] = tested on: Fusobacterium necrophorum; assay: In vitro antimicrobial activity against anaerobic bacteria usobacterium necrophorum 6054A; type: functional
Collinsella aerofaciens [36] = assay: In vitro antimicrobial activity against anaerobic bacteria eubacterium aerofaciens 1235; type: functional
Streptococcus pyogenes [37] = assay: In vivo pyogenes C203 when administered sc; type: functional
Streptococcus [38] = assay: In vitro antimicrobial activity against aerobic bacteria Streptococcus B 8
Streptococcus [39] = assay: In vitro antimicrobial activity against aerobic bacteria Streptococcus C 24
Streptococcus [40] = assay: In vitro antimicrobial activity against aerobic bacteria Streptococcus D 2041
Streptococcus [41] = assay: In vitro antimicrobial activity against aerobic bacteria Streptococcus D 8043
Streptococcus [42] = assay: In vitro antimicrobial activity against aerobic bacteria Streptococcus D 9960
Streptococcus [43] = assay: In vitro antimicrobial activity against aerobic bacteria Streptococcus G Kruder
Collinsella aerofaciens [44] = assay: In vitro antimicrobial activity against anaerobic bacteria aerofaciens 1235; type: functional
Streptococcus pyogenes [45] = assay: In vivo effective dose against experimental infections in rodent caused by Streptococcus pyogenes C203 when administered sc; type: functional
Streptococcus pyogenes [46] = assay: In vivo effective dose against experimental infections in rodent caused by Streptococcus pyogenes C203 when administered orally; type: functional; conditions: po

With `CC[C@H]1OC(=O)C[C@@H](O)[C@H](C)[C@@H](O[C@@H]2O[C@H](C)[C@@H](O)[C@H](N(C)C)[C@H]2O)[C@@H](CC=O)C[C@@H](C)C(=O)/C=C/C(C)=C/[C@@H]1CO[C@@H]1O[C@H](C)[C@@H](O)[C@@H](OC)[C@H]1OC` the MIC (Bacteroides fragilis [1]) was 8 µg/mL (≈ 10.4 µM), the MIC (Bacteroides fragilis [2]) was 8 µg/mL (≈ 10.4 µM) and the MIC (Bacteroides fragilis [3]) was 8 µg/mL (≈ 10.4 µM). It also gave an MIC (Eikenella corrodens) of 8 µg/mL (≈ 10.4 µM), an MIC (Phocaeicola vulgatus) of 8 µg/mL (≈ 10.4 µM) and an MIC [4] of 8 µg/mL (≈ 10.4 µM). The MIC [5] was 2 µg/mL (≈ 2.59 µM), the MIC (Clostridioides difficile) was 0.25 µg/mL (≈ 0.324 µM) and the MIC (Clostridium perfringens) was 0.25 µg/mL (≈ 0.324 µM). The MIC (Clostridium septicum) was 2 µg/mL (≈ 2.59 µM), the MIC (Chlamydia trachomatis) was 0.5 µg/mL (≈ 0.648 µM) and the MIC (Fusobacterium) was 2 µg/mL (≈ 2.59 µM). It also gave an MIC (Haemophilus influenzae [6]) of 8 µg/mL (≈ 10.4 µM), an MIC (Haemophilus influenzae [7]) of 32 µg/mL (≈ 41.5 µM) and an MIC (Haemophilus influenzae [8]) of 4 µg/mL (≈ 5.18 µM). For the same compound, the MIC [9] was 8 µg/mL (≈ 10.4 µM), the MIC [10] was 16 µg/mL (≈ 20.7 µM) and the MIC [11] was 8 µg/mL (≈ 10.4 µM). The MIC (Anaerococcus prevotii) was 4 µg/mL (≈ 5.18 µM), the MIC (Cutibacterium acnes) was 2 µg/mL (≈ 2.59 µM) and the MIC [12] was > 128 µg/mL. It also gave an MIC (Staphylococcus aureus [13]) of 0.5 µg/mL (≈ 0.648 µM), an MIC (Staphylococcus aureus [14]) of 1 µg/mL (≈ 1.3 µM) and an MIC (Staphylococcus aureus [15]) of 1 µg/mL (≈ 1.3 µM). For the same compound, the MIC (Staphylococcus aureus [16]) was 1 µg/mL (≈ 1.3 µM), the MIC (Staphylococcus aureus [17]) was 1 µg/mL (≈ 1.3 µM) and the ED50 (Streptococcus pyogenes [18]) was 84 mg/kg. For the same compound, the ED50 (Streptococcus pneumoniae [19]) was > 100 mg/kg, the ED50 (Streptococcus pneumoniae [20]) was > 10 mg/kg and the MIC (Streptococcus pneumoniae [21]) was > 128 µg/mL. The MIC (Streptococcus sanguinis) was 0.5 µg/mL (≈ 0.648 µM), the ED50 (Streptococcus pyogenes [22]) was 0.8 mg/kg and the ED50 (Streptococcus pyogenes [23]) was 0.25 mg/kg. It also gave an MIC (Streptococcus pneumoniae [24]) of 0.25 µg/mL (≈ 0.324 µM), an MIC [25] of 0.5 µg/mL (≈ 0.648 µM) and an MIC [26] of 0.25 µg/mL (≈ 0.324 µM). The ED50 (Staphylococcus aureus [27]) was > 100 mg/kg, the ED50 (Staphylococcus aureus [28]) was 3.9 mg/kg and the MIC (Enterococcus faecium) was 4 µg/mL (≈ 5.18 µM). The MIC (Streptococcus pyogenes [29]) was 0.25 µg/mL (≈ 0.324 µM), the MIC (Streptococcus viridans) was > 128 µg/mL and the MIC [30] was 4 µg/mL (≈ 5.18 µM). For the same compound, the MIC (Streptococcus [31]) was 0.5 µg/mL (≈ 0.648 µM), the MIC (Staphylococcus aureus [32]) was 1 µg/mL (≈ 1.3 µM) and the MIC (Haemophilus influenzae [33]) was 16 µg/mL (≈ 20.7 µM). It also gave an MIC [34] of 16 µg/mL (≈ 20.7 µM), an MIC [35] of 1 µg/mL (≈ 1.3 µM) and an MIC (Collinsella aerofaciens [36]) of 0.12 µg/mL (≈ 0.155 µM). For the same compound, the ED50 (Streptococcus pyogenes [37]) was 1.4 mg/kg, the MIC (Streptococcus [38]) was 0.5 µg/mL (≈ 0.648 µM) and the MIC (Streptococcus [39]) was 0.5 µg/mL (≈ 0.648 µM). For the same compound, the MIC (Streptococcus [40]) was 0.5 µg/mL (≈ 0.648 µM), the MIC (Streptococcus [41]) was 0.5 µg/mL (≈ 0.648 µM) and the MIC (Streptococcus [42]) was 1 µg/mL (≈ 1.3 µM). For the same compound, the MIC (Streptococcus [43]) was 0.25 µg/mL (≈ 0.324 µM).
With `CC[C@H]1OC(=O)C[C@@H](O)[C@H](C)[C@@H](O[C@@H]2O[C@H](C)[C@@H](O[C@H]3C[C@@](C)(O)[C@@H](O)[C@H](C)O3)[C@H](N(C)C)[C@H]2O)[C@@H](CCO)C[C@@H](C)C(=O)/C=C/C(C)=C/[C@@H]1CO[C@@H]1O[C@H](C)[C@@H](O)[C@@H](OC)[C@H]1OC` [RELOMYCIN] the MIC (Bacteroides fragilis [1]) was 4 µg/mL (≈ 4.36 µM), the MIC (Bacteroides fragilis [2]) was > 8 µg/mL and the MIC (Bacteroides fragilis [3]) was 8 µg/mL (≈ 8.71 µM). For the same compound, the MIC (Eikenella corrodens) was > 8 µg/mL, the MIC (Phocaeicola vulgatus) was > 8 µg/mL and the MIC [4] was 4 µg/mL (≈ 4.36 µM). The MIC [5] was 4 µg/mL (≈ 4.36 µM), the MIC (Clostridioides difficile) was 1 µg/mL (≈ 1.09 µM) and the MIC (Clostridium perfringens) was > 8 µg/mL. For the same compound, the MIC (Clostridium septicum) was 8 µg/mL (≈ 8.71 µM), the MIC (Chlamydia trachomatis) was > 1 µg/mL and the MIC (Collinsella aerofaciens [44]) was 1 µg/mL (≈ 1.09 µM). The MIC (Fusobacterium) was 4 µg/mL (≈ 4.36 µM), the MIC (Haemophilus influenzae [8]) was > 128 µg/mL and the MIC [10] was > 8 µg/mL. For the same compound, the MIC [11] was 1 µg/mL (≈ 1.09 µM), the MIC (Anaerococcus prevotii) was > 8 µg/mL and the MIC (Cutibacterium acnes) was 8 µg/mL (≈ 8.71 µM). The MIC (Staphylococcus aureus [13]) was 4 µg/mL (≈ 4.36 µM), the ED50 (Streptococcus pyogenes [45]) was 15.4 mg/kg and the MIC (Streptococcus pneumoniae [24]) was 32 µg/mL (≈ 34.9 µM). It also gave an MIC [25] of 4 µg/mL (≈ 4.36 µM), an MIC (Enterococcus faecium) of 64 µg/mL (≈ 69.7 µM) and an MIC (Streptococcus pyogenes [29]) of 2 µg/mL (≈ 2.18 µM). The MIC [30] was > 8 µg/mL, the MIC [34] was 8 µg/mL (≈ 8.71 µM) and the MIC [35] was 1 µg/mL (≈ 1.09 µM). The ED50 (Streptococcus pyogenes [46]) was > 100 mg/kg.
